{"data": "Published values of several laboratories", "target": "Ephrin type-A receptor 7 (EPHA7, Homo sapiens, UniProt Q15375)", "note": "Compare with care: the assays were run in different laboratories."}
{"SMILES": "Cc1nn(C)cc1-c1nc2c(N3CCN(Cc4ccc(Cl)cc4)CC3)c(Cl)cnc2[nH]1", "assay": "binding, competition with immobilised ligand", "conditions": "1 µM", "measurement": "remaining binding", "value": "100%"}
{"SMILES": "O=c1[nH]c2ccccc2n1C1CCN(Cc2ccc(-c3[nH]c4cc5ncnc5cc4nc3-c3ccccc3)cc2)CC1", "assay": "cell-free assay", "conditions": "0.5 µM", "measurement": "remaining signal", "value": "109%"}
{"SMILES": "Cn1cc(-c2cc(F)cc(N3CCn4c(cc5c4CCCC5)C3=O)c2CO)cc(Nc2ccc(N3CCN(C4COC4)CC3)cn2)c1=O", "assay": "enzyme activity, inhibitor", "conditions": "0.1 µM", "measurement": "inhibition", "value": "13%"}
{"SMILES": "N#CC1(c2ccccn2)CCN(Cc2cc(C(=O)O)c(=O)n3ccccc23)CC1", "assay": "cell-free assay, competition with immobilised ligand", "conditions": "1 µM", "measurement": "remaining binding", "value": "100%"}
{"SMILES": "Nc1ncc(-c2nc(N3CCOCC3)nc(N3CCOCC3)n2)c(C(F)F)n1", "assay": "cell-free assay, competition with immobilised ligand", "conditions": "10 µM", "measurement": "remaining binding", "value": "86%"}
{"SMILES": "COc1cc(Nc2ncc(F)c(Nc3ccc4c(n3)NC(=O)C(C)(C)O4)n2)cc(OC)c1OC", "assay": "binding, competition with immobilised ligand", "conditions": "10 µM", "measurement": "inhibition", "value": "100%"}
{"SMILES": "CC(C)(C)c1cc(C=C(C#N)C#N)cc(Br)c1O", "assay": "enzyme activity, inhibitor", "conditions": "0.5 µM", "measurement": "remaining activity", "value": "107%"}
{"SMILES": "Cn1cncc1[C@@](O)(COc1ccc(C#N)cc1-c1ccc(OC(F)(F)F)cc1)c1ccc(C#N)cc1", "assay": "cell-free assay, competition with immobilised ligand", "conditions": "1 µM", "measurement": "remaining binding", "value": "100%"}
{"SMILES": "Cn1cc(-c2cccc(N3CCc4c(sc5c4CC(C)(C)C5)C3=O)c2CO)cc(Nc2ccncn2)c1=O", "assay": "enzyme activity, inhibitor", "conditions": "1 µM", "measurement": "inhibition", "value": "83%"}
{"SMILES": "COc1ncccc1-c1cnn2ccc(N3CCN(C(=O)OC(C)C)CC3)nc12", "assay": "binding, competition with immobilised ligand", "conditions": "1 µM", "measurement": "remaining binding", "value": "100%"}
